Experimental data as given in ChEMBL document CHEMBL4689842, “EUbOPEN Chemogenomics Library wave 1” (2021).
“And” between values parts separate entries of the source, which are not always exact repeats. Identical values can stand only once.

Test system: Fibroblast
Test: Multiplex assay against human fibroblast
Type: toxicity, cell-based
How it was run: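 Cells stained live at seeding with Hoechst33342, BioTracker Green Microtubule Cytoskeleton Dye, MitoTracker Red and Annexin V Alexa Fluor 680 were imaged on a CQ1 microscope at 37°C and 5% CO2 after compound addition. Their classification by CellPathfinder machine-learning gating ran from Hoechst high-intensity objects versus normal cells, to healthy, pyknosed or fragmented nuclei among normal cells, to mitotic or apoptotic among pyknosed cells. Tubulin, mitochondrial-mass and membrane-permeability phenotypes are per cents of healthy-nucleus cells.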

[1] = 12 h, 1 µM, compound concentration 1 uM, replicate 1
[2] = 12 h, 1 µM, compound concentration 1 uM, replicate 2
[3] = 12 h, 10 µM, compound concentration 10 uM, replicate 1
[4] = 12 h, 10 µM, compound concentration 10 uM, replicate 2
[5] = 24 h, 1 µM, compound concentration 1 uM, replicate 1
[6] = 24 h, 1 µM, compound concentration 1 uM, replicate 2
[7] = 24 h, 10 µM, compound concentration 10 uM, replicate 1
[8] = 24 h, 10 µM, compound concentration 10 uM, replicate 2
[9] = 48 h, 1 µM, compound concentration 1 uM, replicate 1
[10] = 48 h, 1 µM, compound concentration 1 uM, replicate 2
[11] = 48 h, 10 µM, compound concentration 10 uM, replicate 1
[12] = 48 h, 10 µM, compound concentration 10 uM, replicate 2

CN(C)C(=O)/C(C#N)=C/c1ccc(-c2nc3cnc4[nH]ccc4c3n2C2CCCCC2)o1
Population Apoptotic (%) [1]: 67%
Population Fragmented Nuclei (%) [1]: 27%
Population Healthy Nuclei (%) [1]: 43%
Population Hoechst High Intensity Objects (%) [1]: 19%
Population Membrane Permeable-Phenotype (%) [1]: 26%
Population Mitochondria Different-Phenotype (%) [1]: 17%
Population Mitotic Cells (%) [1]: 32%
Population Normal (%) [1]: 80%
Population Pyknosed Nuclei (%) [1]: 29%
Population Tubulin-Different-Phenotype (%) [1]: 36%
Total Cell Count [1]: 131
Population Apoptotic (%) [2]: 57%
Population Fragmented Nuclei (%) [2]: 4%
Population Healthy Nuclei (%) [2]: 87%
Population Hoechst High Intensity Objects (%) [2]: 2%
Population Membrane Permeable-Phenotype (%) [2]: 2%
Population Mitochondria Different-Phenotype (%) [2]: 6%
Population Mitotic Cells (%) [2]: 42%
Population Normal (%) [2]: 97%
Population Pyknosed Nuclei (%) [2]: 7%
Population Tubulin-Different-Phenotype (%) [2]: 24%
Total Cell Count [2]: 75
Population Apoptotic (%) [3]: 51%
Population Fragmented Nuclei (%) [3]: 28%
Population Healthy Nuclei (%) [3]: 38%
Population Hoechst High Intensity Objects (%) [3]: 61%
Population Membrane Permeable-Phenotype (%) [3]: 22%
Population Mitochondria Different-Phenotype (%) [3]: 11%
Population Mitotic Cells (%) [3]: 48%
Population Normal (%) [3]: 38%
Population Pyknosed Nuclei (%) [3]: 32%
Population Tubulin-Different-Phenotype (%) [3]: 65%
Total Cell Count [3]: 515
Population Apoptotic (%) [4]: 18%
Population Fragmented Nuclei (%) [4]: 20%
Population Healthy Nuclei (%) [4]: 62%
Population Hoechst High Intensity Objects (%) [4]: 54%
Population Membrane Permeable-Phenotype (%) [4]: 13%
Population Mitochondria Different-Phenotype (%) [4]: 63%
Population Mitotic Cells (%) [4]: 81%
Population Normal (%) [4]: 45%
Population Pyknosed Nuclei (%) [4]: 17%
Population Tubulin-Different-Phenotype (%) [4]: 70%
Total Cell Count [4]: 91
Population Apoptotic (%) [5]: 43%
Population Fragmented Nuclei (%) [5]: 34%
Population Healthy Nuclei (%) [5]: 46%
Population Hoechst High Intensity Objects (%) [5]: 14%
Population Membrane Permeable-Phenotype (%) [5]: 33%
Population Mitochondria Different-Phenotype (%) [5]: 5%
Population Mitotic Cells (%) [5]: 56%
Population Normal (%) [5]: 85%
Population Pyknosed Nuclei (%) [5]: 19%
Population Tubulin-Different-Phenotype (%) [5]: 41%
Total Cell Count [5]: 141
Population Apoptotic (%) [6]: 54%
Population Fragmented Nuclei (%) [6]: 5%
Population Healthy Nuclei (%) [6]: 84%
Population Hoechst High Intensity Objects (%) [6]: 4%
Population Membrane Permeable-Phenotype (%) [6]: 2%
Population Mitochondria Different-Phenotype (%) [6]: 10%
Population Mitotic Cells (%) [6]: 45%
Population Normal (%) [6]: 95%
Population Pyknosed Nuclei (%) [6]: 9%
Population Tubulin-Different-Phenotype (%) [6]: 36%
Total Cell Count [6]: 81
Population Apoptotic (%) [7]: 35%
Population Fragmented Nuclei (%) [7]: 27%
Population Healthy Nuclei (%) [7]: 25%
Population Hoechst High Intensity Objects (%) [7]: 61%
Population Membrane Permeable-Phenotype (%) [7]: 28%
Population Mitochondria Different-Phenotype (%) [7]: 18%
Population Mitotic Cells (%) [7]: 64%
Population Normal (%) [7]: 38%
Population Pyknosed Nuclei (%) [7]: 47%
Population Tubulin-Different-Phenotype (%) [7]: 64%
Total Cell Count [7]: 606
Population Apoptotic (%) [8]: 44%
Population Fragmented Nuclei (%) [8]: 28%
Population Healthy Nuclei (%) [8]: 53%
Population Hoechst High Intensity Objects (%) [8]: 54%
Population Membrane Permeable-Phenotype (%) [8]: 12%
Population Mitochondria Different-Phenotype (%) [8]: 49%
Population Mitotic Cells (%) [8]: 55%
Population Normal (%) [8]: 45%
Population Pyknosed Nuclei (%) [8]: 17%
Population Tubulin-Different-Phenotype (%) [8]: 45%
Total Cell Count [8]: 125
Population Apoptotic (%) [9]: 52%
Population Fragmented Nuclei (%) [9]: 33%
Population Healthy Nuclei (%) [9]: 37%
Population Hoechst High Intensity Objects (%) [9]: 15%
Population Membrane Permeable-Phenotype (%) [9]: 24%
Population Mitochondria Different-Phenotype (%) [9]: 8%
Population Mitotic Cells (%) [9]: 47%
Population Normal (%) [9]: 84%
Population Pyknosed Nuclei (%) [9]: 29%
Population Tubulin-Different-Phenotype (%) [9]: 46%
Total Cell Count [9]: 143
Population Apoptotic (%) [10]: 100%
Population Fragmented Nuclei (%) [10]: 24%
Population Healthy Nuclei (%) [10]: 72%
Population Hoechst High Intensity Objects (%) [10]: 10%
Population Membrane Permeable-Phenotype (%) [10]: 14%
Population Mitochondria Different-Phenotype (%) [10]: 5%
Population Mitotic Cells (%) [10]: 0%
Population Normal (%) [10]: 89%
Population Pyknosed Nuclei (%) [10]: 2%
Population Tubulin-Different-Phenotype (%) [10]: 24%
Total Cell Count [10]: 119
Population Apoptotic (%) [11]: 37%
Population Fragmented Nuclei (%) [11]: 28%
Population Healthy Nuclei (%) [11]: 28%
Population Hoechst High Intensity Objects (%) [11]: 62%
Population Membrane Permeable-Phenotype (%) [11]: 30%
Population Mitochondria Different-Phenotype (%) [11]: 11%
Population Mitotic Cells (%) [11]: 62%
Population Normal (%) [11]: 37%
Population Pyknosed Nuclei (%) [11]: 42%
Population Tubulin-Different-Phenotype (%) [11]: 57%
Total Cell Count [11]: 650
Population Apoptotic (%) [12]: 57%
Population Fragmented Nuclei (%) [12]: 31%
Population Healthy Nuclei (%) [12]: 57%
Population Hoechst High Intensity Objects (%) [12]: 43%
Population Membrane Permeable-Phenotype (%) [12]: 9%
Population Mitochondria Different-Phenotype (%) [12]: 9%
Population Mitotic Cells (%) [12]: 42%
Population Normal (%) [12]: 56%
Population Pyknosed Nuclei (%) [12]: 11%
Population Tubulin-Different-Phenotype (%) [12]: 62%
Total Cell Count [12]: 307

Cn1c(-c2csc(C3CCN(CC4=NC5N=CC=CC5N4)CC3)n2)nc2ccccc21 (configuration not stated) [BAY-070]
Population Apoptotic (%) [3]: 66% and 86%
Population Fragmented Nuclei (%) [3]: 30% and 26%
Population Healthy Nuclei (%) [3]: 53% and 58%
Population Hoechst High Intensity Objects (%) [3]: 11% and 14%
Population Membrane Permeable-Phenotype (%) [3]: 12% and 9%
Population Mitochondria Different-Phenotype (%) [3]: 4%
Population Mitotic Cells (%) [3]: 33% and 13%
Population Normal (%) [3]: 88% and 85%
Population Pyknosed Nuclei (%) [3]: 15%
Total Cell Count [3]: 238 and 282
Population Fragmented Nuclei (%) [4]: 66% and 53%
Population Healthy Nuclei (%) [4]: 21% and 36%
Population Hoechst High Intensity Objects (%) [4]: 33% and 37%
Population Membrane Permeable-Phenotype (%) [4]: 36% and 29%
Population Normal (%) [4]: 66% and 62%
Population Pyknosed Nuclei (%) [4]: 11% and 10%
Total Cell Count [4]: 77 and 75
Population Apoptotic (%) [7]: 51% and 62%
Population Fragmented Nuclei (%) [7]: 23% and 16%
Population Healthy Nuclei (%) [7]: 61% and 67%
Population Hoechst High Intensity Objects (%) [7]: 10% and 13%
Population Membrane Permeable-Phenotype (%) [7]: 9% and 8%
Population Mitotic Cells (%) [7]: 48% and 37%
Population Normal (%) [7]: 89% and 86%
Population Pyknosed Nuclei (%) [7]: 15% and 16%
Total Cell Count [7]: 222 and 285
Population Fragmented Nuclei (%) [8]: 65% and 57%
Population Healthy Nuclei (%) [8]: 23% and 30%
Population Hoechst High Intensity Objects (%) [8]: 41% and 29%
Population Membrane Permeable-Phenotype (%) [8]: 30% and 22%
Population Mitotic Cells (%) [8]: 100% and 42%
Population Normal (%) [8]: 58% and 70%
Population Pyknosed Nuclei (%) [8]: 11%
Population Tubulin-Different-Phenotype (%) [8]: 40% and 50%
Total Cell Count [8]: 74 and 84
